Eleven compounds from ChEMBL document CHEMBL4257496, “Discovery and biological evaluation of N5-substituted 6,7-dioxo-6,7-dihydropteridine derivatives as potent Bruton's tyrosine kinase inhibitors” (Medchemcomm, 2018) can be followed below.

Molecules are shown by their SMILES. pIC50: −log10 of the molar value. Activity calls are given as the source filed them. The rule behind the calls is not given here.

For experiment [1], the target named is T1, Tyrosine-protein kinase BTK (Homo sapiens, UniProt Q06187). Kind of experiment: Inhibition of recombinant human full-length N-terminal His6-tagged BTK expressed in baculovirus infected Sf21insect cells using poly (4:1 Glu, Tyr) as substrate measured after 1 hr by ELISA.
T1 sequence (Q06187 whole entry): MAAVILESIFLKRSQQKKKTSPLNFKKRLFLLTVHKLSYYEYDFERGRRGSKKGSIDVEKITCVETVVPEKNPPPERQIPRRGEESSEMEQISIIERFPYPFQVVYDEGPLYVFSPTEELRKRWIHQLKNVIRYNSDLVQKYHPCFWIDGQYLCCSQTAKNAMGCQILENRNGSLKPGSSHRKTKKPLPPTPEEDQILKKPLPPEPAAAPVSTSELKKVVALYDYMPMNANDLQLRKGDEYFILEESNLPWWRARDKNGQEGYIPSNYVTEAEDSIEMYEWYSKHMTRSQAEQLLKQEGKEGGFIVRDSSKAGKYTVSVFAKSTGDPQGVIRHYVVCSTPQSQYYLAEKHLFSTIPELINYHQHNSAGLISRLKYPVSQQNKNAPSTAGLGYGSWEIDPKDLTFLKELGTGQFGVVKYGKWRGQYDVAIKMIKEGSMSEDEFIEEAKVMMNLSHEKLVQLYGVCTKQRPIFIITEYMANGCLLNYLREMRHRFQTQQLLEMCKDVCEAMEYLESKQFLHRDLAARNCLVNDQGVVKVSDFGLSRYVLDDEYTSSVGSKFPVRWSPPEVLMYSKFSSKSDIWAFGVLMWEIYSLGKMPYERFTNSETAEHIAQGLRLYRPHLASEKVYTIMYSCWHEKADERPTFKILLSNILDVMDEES
In experiment [2] the target is T1, Tyrosine-protein kinase BTK. Kind of experiment: Inhibition of anti-IgM-induced BTK phosphorylation at Y223 residue in human Ramos cells at 5 nM preincubated for 1.5 hrs followed by anti-IgM stimulation and measured after 15 mins by Western blot analysis.
The target is the same in experiment [3]. In words: Inhibition of anti-IgM-stimulated BTK activation in human Ramos cells assessed as reduction in PLCgamma2 phosphorylation at Y759 residue at 5 nM preincubated for 1.5 hrs followed by anti-IgM stimulation and measured after 15 mins by Western blot analysis. Type of experiment: cell-based. The method in brief:
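Ramos cells were serum-starved 2 h and treated with compound for 1.5 h. They were then stimulated with anti-IgM (2.5 μg mL–1) for 15 min. Cells were lysed by boiling 30 min in Tris-HCl pH 6.8/DTT/SDS buffer and analysed by western blot. Blots were probed for BTK, p-BTK (Tyr223), PLCγ2 and p-PLCγ2, with β-actin or α-tubulin as loading controls.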
Background: A western blot detects proteins with antibodies after separation by electrophoresis.

A further experiment deals with Ramos. Kind of experiment: Antiproliferative activity against human Ramos cells after 72 hrs by MTT assay. The class given is functional, cell-based. The method in brief:
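Ramos Burkitt's lymphoma cells (RPMI-1640 with 10% FBS, 37 °C, 5% CO2) were seeded and grown 2 h, then exposed to a range of concentrations in PBS, each in triplicate, for 72 h. MTT was added for 4 h at 37 °C, followed by SDS lysis buffer, and absorbance was read at 570 nm. Inhibition rate = [1 – (A treated/A control)] × 100%. Values are means ± SD of at least two independent determinations.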

Experiment [4] deals with Receptor tyrosine-protein kinase erbB-2 (Homo sapiens) (UniProt P04626). Kind of experiment: Inhibition of ErbB2 (unknown origin) at 100 nM using poly (4:1 Glu, Tyr) as substrate measured after 1 hr by ELISA relative to control. The method in brief:
(§1)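 ELISA kinase assay. Poly(Glu,Tyr)4:1 substrate was precoated at 20 μg mL–1. Active kinase was incubated with compound in 50 mM HEPES pH 7.4, 20 mM MgCl2, 0.1 mM MnCl2, 0.2 mM Na3VO4, 1 mM DTT and 5 μM ATP at 37 °C for 1 h. Phosphotyrosine was detected with anti-phosphotyrosine PY99 and an HRP secondary antibody, developed with OPD, and absorbance was read at 492 nm.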
(ELISA stands for enzyme-linked immunosorbent assay.)

Experiment [5] deals with Receptor tyrosine-protein kinase erbB-4 (Homo sapiens) (UniProt Q15303). Kind of experiment: Inhibition of ErbB4 (unknown origin) at 100 nM using poly (4:1 Glu, Tyr) as substrate measured after 1 hr by ELISA. The method in brief: as §1
Receptor tyrosine-protein kinase erbB-4 (Homo sapiens), sequence (Q15303 whole entry): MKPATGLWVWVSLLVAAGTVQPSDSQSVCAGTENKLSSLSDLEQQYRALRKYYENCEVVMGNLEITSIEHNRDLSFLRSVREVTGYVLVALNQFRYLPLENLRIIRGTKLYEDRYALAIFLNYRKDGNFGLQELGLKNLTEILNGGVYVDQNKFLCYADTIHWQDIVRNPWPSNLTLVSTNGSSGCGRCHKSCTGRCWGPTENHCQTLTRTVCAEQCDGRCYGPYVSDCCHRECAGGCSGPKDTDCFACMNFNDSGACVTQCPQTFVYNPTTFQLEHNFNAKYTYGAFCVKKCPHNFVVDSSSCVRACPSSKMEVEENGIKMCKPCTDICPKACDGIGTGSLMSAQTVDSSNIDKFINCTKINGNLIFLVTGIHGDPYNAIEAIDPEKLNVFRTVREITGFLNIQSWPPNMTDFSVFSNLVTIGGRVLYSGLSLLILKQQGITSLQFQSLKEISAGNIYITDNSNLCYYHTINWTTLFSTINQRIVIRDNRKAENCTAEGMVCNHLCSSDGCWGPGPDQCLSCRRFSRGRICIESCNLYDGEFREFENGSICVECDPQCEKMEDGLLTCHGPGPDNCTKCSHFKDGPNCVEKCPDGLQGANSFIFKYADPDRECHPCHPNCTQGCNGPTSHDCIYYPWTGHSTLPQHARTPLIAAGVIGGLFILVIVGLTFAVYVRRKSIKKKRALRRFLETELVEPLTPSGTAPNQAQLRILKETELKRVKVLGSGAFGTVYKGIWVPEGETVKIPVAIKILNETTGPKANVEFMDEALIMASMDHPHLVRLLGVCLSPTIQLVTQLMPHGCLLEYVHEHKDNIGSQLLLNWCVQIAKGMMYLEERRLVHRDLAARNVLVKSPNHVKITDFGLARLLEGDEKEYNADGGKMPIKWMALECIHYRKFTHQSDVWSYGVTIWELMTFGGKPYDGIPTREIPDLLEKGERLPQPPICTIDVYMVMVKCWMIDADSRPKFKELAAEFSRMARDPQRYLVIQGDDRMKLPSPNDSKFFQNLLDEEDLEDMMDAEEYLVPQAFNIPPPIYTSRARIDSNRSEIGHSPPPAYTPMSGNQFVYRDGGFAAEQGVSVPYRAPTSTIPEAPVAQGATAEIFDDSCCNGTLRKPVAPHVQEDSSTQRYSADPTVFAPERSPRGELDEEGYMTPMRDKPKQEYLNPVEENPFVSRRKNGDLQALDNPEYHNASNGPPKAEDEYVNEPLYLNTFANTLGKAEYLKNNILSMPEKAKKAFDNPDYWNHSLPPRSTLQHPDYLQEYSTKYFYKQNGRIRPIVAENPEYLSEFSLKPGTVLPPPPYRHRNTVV
The target of experiment [6] is Epidermal growth factor receptor (Homo sapiens) (UniProt P00533). In words: Inhibition of EGFR (unknown origin) at 100 nM using poly (4:1 Glu, Tyr) as substrate measured after 1 hr by ELISA. An outline of the steps:
as §1

The target in experiment [7] is Proto-oncogene tyrosine-protein kinase receptor Ret (Homo sapiens) (UniProt P07949). In words: Inhibition of RET (unknown origin) at 100 nM using poly (4:1 Glu, Tyr) as substrate measured after 1 hr by ELISA relative to control. The method in brief:
as §1

The target in experiment [8] is T2, Tyrosine-protein kinase ITK/TSK (Homo sapiens) (UniProt Q08881).
T2 sequence (whole entry): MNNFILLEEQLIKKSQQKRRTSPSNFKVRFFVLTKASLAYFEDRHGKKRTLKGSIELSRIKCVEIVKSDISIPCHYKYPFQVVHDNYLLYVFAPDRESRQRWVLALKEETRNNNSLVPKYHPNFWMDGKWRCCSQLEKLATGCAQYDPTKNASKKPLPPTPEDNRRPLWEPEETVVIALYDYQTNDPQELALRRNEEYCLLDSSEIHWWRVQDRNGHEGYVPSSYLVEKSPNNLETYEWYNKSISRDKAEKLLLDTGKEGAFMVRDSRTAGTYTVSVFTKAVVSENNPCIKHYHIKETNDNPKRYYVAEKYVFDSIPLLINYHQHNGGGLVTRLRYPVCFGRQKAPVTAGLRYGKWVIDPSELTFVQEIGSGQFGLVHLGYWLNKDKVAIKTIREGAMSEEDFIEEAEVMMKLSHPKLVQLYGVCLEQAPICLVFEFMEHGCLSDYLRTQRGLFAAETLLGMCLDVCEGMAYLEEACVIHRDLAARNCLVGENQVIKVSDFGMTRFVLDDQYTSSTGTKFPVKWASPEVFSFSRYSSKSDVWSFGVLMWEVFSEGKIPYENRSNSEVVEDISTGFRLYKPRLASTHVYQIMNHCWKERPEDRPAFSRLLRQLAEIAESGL
In words: Inhibition of ITK (unknown origin) at 100 nM using poly (4:1 Glu, Tyr) as substrate measured after 1 hr by ELISA relative to control. An outline of the steps:
as §1

For another experiment, the species on record is Homo sapiens. Kind of experiment: Selectivity ratio of IC50 for EGFR (unknown origin) to IC50 for recombinant human full-length N-terminal His6-tagged BTK expressed in baculovirus infected Sf21insect cells.

Epidermal growth factor receptor (Homo sapiens), sequence (P00533 whole entry): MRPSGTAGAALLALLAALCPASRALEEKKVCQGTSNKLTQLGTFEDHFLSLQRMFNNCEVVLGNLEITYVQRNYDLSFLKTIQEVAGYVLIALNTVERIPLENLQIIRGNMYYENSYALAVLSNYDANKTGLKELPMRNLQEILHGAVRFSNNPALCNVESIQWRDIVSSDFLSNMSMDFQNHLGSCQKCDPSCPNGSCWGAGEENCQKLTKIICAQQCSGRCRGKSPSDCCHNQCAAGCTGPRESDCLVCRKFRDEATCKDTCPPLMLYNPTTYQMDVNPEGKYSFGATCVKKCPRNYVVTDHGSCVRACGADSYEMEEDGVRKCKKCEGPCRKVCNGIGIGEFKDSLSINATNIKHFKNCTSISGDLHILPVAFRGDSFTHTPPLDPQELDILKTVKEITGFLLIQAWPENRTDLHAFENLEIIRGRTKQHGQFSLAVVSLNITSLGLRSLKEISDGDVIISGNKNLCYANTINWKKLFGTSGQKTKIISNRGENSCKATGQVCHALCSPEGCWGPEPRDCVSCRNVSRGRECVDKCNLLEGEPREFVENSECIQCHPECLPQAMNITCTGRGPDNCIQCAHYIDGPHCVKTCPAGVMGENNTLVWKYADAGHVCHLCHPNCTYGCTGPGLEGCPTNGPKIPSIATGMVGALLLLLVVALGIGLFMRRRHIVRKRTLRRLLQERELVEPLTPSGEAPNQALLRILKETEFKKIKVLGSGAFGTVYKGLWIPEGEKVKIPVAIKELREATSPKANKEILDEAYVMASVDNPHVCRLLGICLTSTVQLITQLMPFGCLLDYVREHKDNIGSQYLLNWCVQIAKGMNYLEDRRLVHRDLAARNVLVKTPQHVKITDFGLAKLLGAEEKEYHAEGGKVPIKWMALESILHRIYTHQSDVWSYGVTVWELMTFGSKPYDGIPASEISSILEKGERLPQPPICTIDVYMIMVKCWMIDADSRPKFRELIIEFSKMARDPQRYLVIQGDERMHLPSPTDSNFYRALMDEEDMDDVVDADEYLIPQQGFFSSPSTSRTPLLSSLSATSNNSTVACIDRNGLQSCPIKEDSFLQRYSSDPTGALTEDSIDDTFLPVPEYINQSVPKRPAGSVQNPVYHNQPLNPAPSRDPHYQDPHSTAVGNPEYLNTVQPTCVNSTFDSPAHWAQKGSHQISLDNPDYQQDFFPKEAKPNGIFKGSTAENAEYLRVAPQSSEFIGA
Receptor tyrosine-protein kinase erbB-2 (Homo sapiens), sequence (P04626 whole entry): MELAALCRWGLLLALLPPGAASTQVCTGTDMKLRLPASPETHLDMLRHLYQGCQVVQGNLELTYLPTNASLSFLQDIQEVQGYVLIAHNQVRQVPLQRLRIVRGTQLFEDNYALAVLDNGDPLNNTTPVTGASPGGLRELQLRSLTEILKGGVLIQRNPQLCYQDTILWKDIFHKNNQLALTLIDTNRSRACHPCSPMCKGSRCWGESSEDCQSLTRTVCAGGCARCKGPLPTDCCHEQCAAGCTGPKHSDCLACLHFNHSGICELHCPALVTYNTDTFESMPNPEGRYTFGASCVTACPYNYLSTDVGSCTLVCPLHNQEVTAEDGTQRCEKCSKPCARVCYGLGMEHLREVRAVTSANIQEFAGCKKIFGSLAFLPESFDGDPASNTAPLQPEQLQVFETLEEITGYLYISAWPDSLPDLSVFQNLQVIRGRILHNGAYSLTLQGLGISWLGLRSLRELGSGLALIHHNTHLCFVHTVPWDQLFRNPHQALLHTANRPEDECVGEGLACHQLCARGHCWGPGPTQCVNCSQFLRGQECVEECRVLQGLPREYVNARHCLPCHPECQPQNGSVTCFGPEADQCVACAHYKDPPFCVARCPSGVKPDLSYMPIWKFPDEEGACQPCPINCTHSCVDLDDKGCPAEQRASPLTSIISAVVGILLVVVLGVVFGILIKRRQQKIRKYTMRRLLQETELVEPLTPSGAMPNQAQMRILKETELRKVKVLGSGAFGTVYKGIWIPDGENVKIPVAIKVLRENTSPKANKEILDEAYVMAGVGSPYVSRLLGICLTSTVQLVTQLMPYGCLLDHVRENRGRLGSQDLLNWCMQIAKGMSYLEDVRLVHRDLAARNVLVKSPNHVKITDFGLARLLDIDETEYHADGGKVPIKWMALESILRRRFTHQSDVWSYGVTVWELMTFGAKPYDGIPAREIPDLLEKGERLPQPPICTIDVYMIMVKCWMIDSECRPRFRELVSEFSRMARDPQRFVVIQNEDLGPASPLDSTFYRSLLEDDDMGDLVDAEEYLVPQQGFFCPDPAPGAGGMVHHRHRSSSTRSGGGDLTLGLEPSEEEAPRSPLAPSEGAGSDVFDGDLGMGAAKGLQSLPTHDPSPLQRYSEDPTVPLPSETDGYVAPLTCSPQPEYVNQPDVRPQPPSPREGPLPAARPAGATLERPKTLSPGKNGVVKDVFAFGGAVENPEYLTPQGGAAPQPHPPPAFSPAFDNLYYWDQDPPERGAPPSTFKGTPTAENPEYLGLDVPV

What is called pIC50 is the negative decadic logarithm of the IC50, by convention in mol/L. Regarding `C=CC(=O)Nc1cccc(-n2c(=O)c(=O)n(CCC)c3cnc(Nc4ccc(N5CCN(C)CC5)cc4OC)nc32)c1`, in experiment [1], the pIC50 was 7.66.
Usually inhibition stands for the relative decrease from the control value, in per cent. With `C=CC(=O)Nc1cccc(-n2c(=O)c(=O)[nH]c3cnc(Nc4ccc(N5CCN(C)CC5)cc4OC)nc32)c1`, the inhibition entry in experiment [2] and in experiment [3] was “inactive” in each case. The pIC50 in the experiment with Ramos is less than 4.00; in experiment [1], 8.27.
Regarding `C=CC(=O)Nc1cccc(-n2c(=O)c(=O)n(C(C)C)c3cnc(Nc4ccc(N5CCC(N6CCN(C)CC6)CC5)cc4OC)nc32)c1`, the pIC50 in [1] was 7.89.
Same read-out and setting: the figure for `C=CC(=O)Nc1cccc(-n2c(=O)c(=O)n(C(C)C)c3cnc(Nc4ccc(OCCN(C)C)cc4OC)nc32)c1` is 7.50.
Take `C=CC(=O)Nc1cccc(-n2c(=O)c(=O)n(C(C)C)c3cnc(Nc4ccc(N5CCN(C)CC5)c(C)c4)nc32)c1`: the inhibition entry in experiment [2], in [3], in experiment [5] and in experiment [6] was “Active” throughout. The inhibition in experiment [4] is less than 35%; in [7], more than 70%; in experiment [8], less than 35%. Also, the values for the pIC50 (in the experiment on Ramos; in experiment [1]) were 5.03 and 8.72, respectively.
For the compound `C=CC(=O)Nc1cccc(-n2c(=O)c(=O)n(C(C)C)c3cnc(Nc4ccc(N5CCN(C)CC5)cc4OC)nc32)c1`, the inhibition in [4] and in experiment [8] was less than 35% each time. Besides, the inhibition result in [5] and in [6] was “Active” throughout. In addition, the Ratio IC50 in the experiment listed under Homo sapiens stood at 23. In addition, in [1], the negative logarithm of the IC50 (pIC50) is 7.32.
In the case of `C=CC(=O)Nc1cccc(-n2c(=O)c(=O)n(C)c3cnc(Nc4ccc(N5CCN(C)CC5)cc4OC)nc32)c1`, the negative-log IC50 (pIC50) in [1] was 6.63.
On the same count and under the same terms, for `C=CC(=O)Nc1cccc(-n2c(=O)c(=O)n(CC)c3cnc(Nc4ccc(N5CCN(C)CC5)cc4OC)nc32)c1` the value was 7.76; for `C=CC(=O)Nc1cccc(-n2c(=O)c(=O)n(C(C)C)c3cnc(Nc4ccc(N(C)CCN(C)C)cc4OC)nc32)c1`, 7.68.
Consider `C=CC(=O)N1CCC[C@@H](n2nc(-c3ccc(Oc4ccccc4)cc3)c3c(N)ncnc32)C1` [IBRUTINIB], for which the pIC50 in the experiment with Ramos was 5.21.
As to `C=CC(=O)Nc1cccc(-n2c(=O)c(=O)n(C(C)C)c3cnc(Nc4ccc(N5CCN(C)CC5)c(OC)c4)nc32)c1`, the inhibition result in [2], in experiment [3], in experiment [5] and in experiment [6] was “Active” throughout. Besides, the inhibition in experiment [4] was less than 35%; in experiment [7], more than 70%; in experiment [8], less than 35%. The figures for the pIC50 (with Ramos; in experiment [1]) were 5.00 and 8.62, respectively.
